Data on 96 compounds can be found in ChEMBL document CHEMBL4513216, “Probing the Open Global Health Chemical Diversity Library for Multistage-Active Starting Points for Next-Generation Antimalarials” (ACS Infect Dis, 2020).

The data set is described as follows: Toxicity liver stage against HepG2, at 10uM. More on the design: test concentration 10 uM, cell line HepG2-A16-CD81EGFP. Type of data set: cell-based. To be noted: human, HepG2-A16-CD81EGFP cells; read-out: INHIBITION
The method in brief:
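Uninfected HepG2-A16-CD81EGFP cells, 3 × 10^3 per well, 1536-well, plated on prespotted compound at 10 μM final, parasite-free screening media added to match infected plates; puromycin 10 μM positive, DMSO 0.5% negative; run in parallel with 48 h PbLuc assay at 37 °C, 5% CO2; viability by CellTiter-Glo luminescence, normalized to controls.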
Take `O=C(CN1CCN(C(=O)c2ccccc2)CC1)Nc1ncc(Br)cc1Br`: the cytotoxicity at 10 µM came out at 8.63%.
To `Cc1nccc(-c2cccc(NCc3nc(C(C)C)no3)c2)n1` belongs 5.75%.
To `O=C(C[C@@H]1COC[C@H]2CN(Cc3ccncc3)C[C@@H]12)N1CCCC1` belongs -2.3%.
To `CCn1cc(CN2CCN(CC(O)c3ccc(C)cc3C)CC2)c(C)n1` (stereo unspecified) belongs -0.664%; to `Cc1nc2ccc(C(=O)N3C[C@@H](O)[C@H](N4CCCC4)C3)cc2[nH]1`, -8.66%.
Take `NCc1cnn(-c2ccccc2C(=O)NCc2ccccc2Cl)c1`: the cytotoxicity at 10 µM was -3.52%.
The figure for `COCCC(=O)N1CCCC(c2nc(O)cc(-c3ccncc3)n2)C1` (stereo unspecified) is -24.9%.
With `Cc1ncsc1-c1nnc(C2CCN(Cc3ccccc3)CC2)o1`, the cytotoxicity at 10 µM is -6.39%.
On to `c1cnc(-c2cnc(N3CCSCC3)nc2C2CCCO2)cn1` (stereo unspecified), for which the cytotoxicity at 10 µM is 4.4%.
For the compound `Cc1cccc(-n2cnc(Cl)c2CO)c1`, the cytotoxicity at 10 µM was -11.8%.
To `CC1(C)COCCN1C(=O)c1ccc(Cn2cncn2)cc1` belongs -5.85%.
The figure for `CS(=O)(=O)N1CCC(C(=O)Nc2nnc(C(F)(F)F)[nH]2)CC1` is 9.52%; for `CCOC(C)C(=O)Nc1cc(S(=O)(=O)NC2CC2)ccc1F` (stereo unspecified) it is -7.51%; for `CC(=O)N1CCC(Oc2ccc(C#N)cc2)CC1` it is -83.4%.
`O=C(O)CCc1ccc(S(=O)(=O)Nc2cnn(CC(F)(F)F)c2)cc1`: the cytotoxicity at 10 µM was -7.52%.
The figure for `CCN(C(=O)Cc1ccc(NCc2nccn2C)cc1)c1ccccc1` is -2.09%.
The figure for `CC(=O)NC1CCN(C(=O)Nc2cccc(SC(F)F)c2)CC1` is -0.598%; for `Cc1cccc(C(=O)N(CC(=O)O)CC(C)C)c1` it is -14.3%.
The figure for `CN(CCOCC1CC1)C(=O)Nc1ccc([S+](C)[O-])cc1` (stereo unspecified) is 19.4%; for `CC(Oc1cc(Cl)cc(Cl)c1)C(=O)NCCOCC(N)=O` (stereo unspecified) it is -5.82%.
Regarding `COc1cc(CNC(=O)c2csc(Br)c2)ccn1`, the cytotoxicity at 10 µM is -5.76%.
The figure for `Cn1cc(C2(C)CN(Cc3ccc(N4CCCC4)nc3)CCO2)cn1` (stereo unspecified) is 8.32%; for `Cn1c(NC(=O)CNC(=O)C2CCCC2)nc2cc(Cl)ccc21` it is -4.53%.
As for `COCCN(CCC#N)S(=O)(=O)c1cc(F)ccc1F`, the cytotoxicity at 10 µM is -9.91%.
To `CN(CC(=O)N1CCCC1c1noc(C2CC2)n1)S(C)(=O)=O` (stereo unspecified) belongs -8.2%; to `O=C(Cn1cccn1)NCC(c1cccs1)N1CCCC1` (stereo unspecified), 11.9%; to `NC(=O)NC(=O)CCN1CCCC1c1cccc2c1OCCO2` (stereo unspecified), -5.35%.
To `Cc1cnn(CC(C)NCc2nc(-c3ccoc3)no2)c1` (stereo unspecified) belongs 23.3%; to `Cc1nc(-c2ccsc2)ccc1C(=O)N(C)CC1CC1`, 2.83%; to `CCOC(C)c1noc(CN2CCN(CC3CCCC3)CC2)n1` (stereo unspecified), -13.2%.
The figure for `CC(NC(=O)c1sccc1C1CC1)c1ccc2c(c1)CC(=O)N2` (stereo unspecified) is 1.66%; for `Cc1cc(C)c(CNC(=O)NC2CCOCC2)c(=O)[nH]1` it is -7.05%.
Regarding `O=C(CC1CCCO1)Nc1ccn(Cc2cccc3cccnc23)n1` (stereo unspecified), the cytotoxicity at 10 µM amounted to 2.17%.
The figure for `CCC(C)(C)NC(=O)Nc1nnc(-c2ccccn2)s1` is 6.39%; for `Cc1occc1C(=O)NCCOc1ccc(C(F)(F)F)cn1` it is -7.62%.
To `COc1ccccc1C(C)(C)NCc1ccco1` belongs 5.95%.
The figure for `N#CCCN(c1ccc(F)cc1)S(=O)(=O)CC1CCCCO1` (stereo unspecified) is 5.65%.
As to `CSc1nc(C2CC2)nc(C)c1C(=O)NCc1cc(C)on1`, the cytotoxicity at 10 µM was -11.7%.
The figure for `CCN(Cc1noc(C(C)(C)C)n1)Cc1ccc(C#N)cc1F` is -4.45%; for `NC(=O)Nc1cc(Br)cnc1OCC(F)(F)F` it is 8.28%; for `NC(=O)c1cccc(CCNCc2cccs2)c1` it is 1.68%.
For the compound `C1CCC(N2CCCN(c3nc(C4CC4)no3)CC2)C1`, the cytotoxicity at 10 µM was -9.13%.
To `O=C(Nc1ccnn1Cc1ccc(Cl)cc1)C1CCS(=O)(=O)C1` (stereo unspecified) belongs 10.9%.
To `CC(CCc1ccccc1)CC(=O)NC1CCN(CC(N)=O)CC1` (stereo unspecified) belongs 9.04%; to `CC(Cn1cccn1)NS(=O)(=O)Cc1ccccc1` (stereo unspecified), 6.8%; to `CC1(C)C[C@H](CCNC(=O)c2ccncc2)c2ccccc2O1`, -5.55%.
To `O=C1CCC2(CCOC2)CN1Cc1nc2ccc(Cl)cc2[nH]1` (stereo unspecified) belongs 1.9%; to `Cc1nn(C)cc1CN(C)c1nccc(-c2cn(C)nc2C)n1`, 20.2%.
`CCOc1ccnc(N2CCN(Cc3ncccc3C)CC2)n1`: the cytotoxicity at 10 µM is -7.32%.
The figure for `CNc1cc(C)nc(N2CCC3(CC2)[C@H](O)C[C@@H]3OCCN(C)C)n1` is -1.26%.
To `Cc1cc(CN2CCC(CNC(=O)Cc3ccc(F)cc3)C2)[nH]n1` (stereo unspecified) belongs -139%; to `COc1ccc(F)cc1NC(=O)NCC1(CN2CCOCC2)CC1`, 3.18%; to `COCCC1(C(=O)O)CCCN(CCOCc2ccccc2)C1` (stereo unspecified), -12.3%.
The figure for `CC(C)[C@@H]1CN(CC(=O)NCc2ccco2)C[C@H]1NS(=O)(=O)N(C)C` is 6.11%; for `C[C@@H]1CN(CC(C)(C)N2CCOCC2)CC[C@@]1(O)C1CCOCC1` it is -1.71%; for `Cc1ccccc1Oc1ncccc1CNC1CCC1` it is -1.27%.
In the case of `O=C(NC1CCOCC1)c1cccc(C2CCCNC2)c1` (stereo unspecified), the cytotoxicity at 10 µM is 2.58%.
In the case of `Cc1cc2nc(C(C)C)cc(NCC(c3ccccn3)N(C)C)n2n1` (stereo unspecified), the cytotoxicity at 10 µM is -1.63%.
The figure for `Cc1ncccc1OC1(C(=O)NCCC2CCCN2C)CCNCC1` (stereo unspecified) is 2.18%; for `O=C(COCC(F)(F)C(F)F)N1CCC2(CCCN(CC3CC3)C2=O)C1` (stereo unspecified) it is 4.46%; for `O=C(CN1CCCCC1)Nc1ncc(Br)cc1Br` it is -9.58%.
To `CN(c1ccncn1)C1CC2(CCN(C(=O)c3ccsc3)C2)C1` (stereo unspecified) belongs 4.02%.
Turning to `CCn1cnnc1CNC(=O)N1CCN(c2nccs2)CC1`, the cytotoxicity at 10 µM is -2.72%.
The figure for `CSCC(=O)N1CCCC(c2cc(C)[nH]n2)C1` (stereo unspecified) is -11.3%; for `Cc1ccc(-c2nc(C(=O)N(C)C3CCN(C)CC3)cs2)c(C)c1` it is -7.07%; for `Cc1cnn(C2CCCN(C(=O)c3ccccc3-n3cnnn3)C2)c1` (stereo unspecified) it is -6.92%.
The figure for `CC(C(=O)N1CCCN(Cc2ccc(C#N)cc2)CC1)n1cncn1` (stereo unspecified) is 2.6%; for `Cc1cc(C)c(CNC(=O)N2CCCC2c2cccc(F)c2)c(=O)[nH]1` (stereo unspecified) it is 5.22%; for `CCOc1cccc2c1OCC(C(=O)NS(=O)(=O)c1ccc(Cl)s1)=C2` it is -3.21%.
The figure for `Cc1nc(C)n(CC2CCCCN2c2ncnc3ccsc23)n1` (stereo unspecified) is -2.04%.
Regarding `COC(=O)c1cccn1C1CCN(C(=O)c2cn[nH]c2C)CC1`, the cytotoxicity at 10 µM was -7.64%.
The figure for `CCOc1nnc(CN2CCC(N(C)Cc3noc(C)n3)C2)s1` (stereo unspecified) is -7.3%; for `Cc1cc(C)c(CNC(=O)NCC(O)c2cccc(F)c2)c(=O)[nH]1` (stereo unspecified) it is -4.37%.
The figure for `CCOc1cc(C(=O)N2CCCC(n3cncn3)C2)ccc1C` (stereo unspecified) is -4.35%; for `O=C(NCCOc1ccc2c(c1)CCC2)N1CCS(=O)(=O)CC1` it is -1.71%; for `c1cnnc(N2CCCC2CNCc2nc(-c3ccsc3)no2)c1` (stereo unspecified) it is -7.7%.
The figure for `COc1cccc(COCC(=O)N2CCCC(N3CCCC3)CC2)c1` (stereo unspecified) is -4.82%; for `Cc1nn(C)c(N2CCOCC2)c1CNC1CCN(C(C)(C)C)CC1` it is -3.66%.
With `Cn1c(NCC(O)c2ccc(F)cc2F)c(C#N)c(=O)n(C)c1=O` (stereo unspecified), the cytotoxicity at 10 µM was -10.9%.
On to `CC1=NN(c2ccc(C(=O)N3CCCC(n4ccnc4)C3)cc2)CC1` (stereo unspecified), for which the cytotoxicity at 10 µM is -15.6%.
To `COc1ncccc1CNc1cc(N2CCCC2CO)ncn1` (stereo unspecified) belongs -12.6%; to `c1ncn(CC2CN(Cc3noc(C4CC4)n3)CCO2)n1` (stereo unspecified), 1.59%; to `CC(C)Oc1ncccc1CNC(=O)c1cc[nH]n1`, -9.12%.
The figure for `Cc1nc(C)n(C2CCCN(C(=O)c3ccc(N(C)C)nn3)C2)n1` (stereo unspecified) is 0.722%.
The figure for `Cc1ccc(CN(CCN(C)C)Cc2c(C)nc3sccn23)o1` is 3.08%.
Regarding `Cc1cc(C[C@@H]2COC[C@H]2NCc2ccc(C(C)C)cc2)on1`, the cytotoxicity at 10 µM is -30.4%.
The figure for `CC(C)NC(=O)N1CCC2(C1)CN(c1ccsc1)C(=O)CN2C` (stereo unspecified) is 1.18%; for `COc1c(CNCc2nnc3n2CCCCC3)c(C(C)C)nn1C` it is 11.5%.
Regarding `O=C(C1=CCCCC1)N1CCO[C@H]2[C@H](Oc3ccccn3)CC[C@@H]21`, the cytotoxicity at 10 µM is 5.08%.
Consider `O=C(N[C@H]1CN(Cc2cccs2)[C@@H]2CCCO[C@H]12)c1cccnc1`, for which the cytotoxicity at 10 µM was -5.24%.
To `Cc1ccc(CN2CCc3onc(COc4cccnc4)c3C2)s1` belongs 5.98%; to `COc1ccc(CN2C[C@@H]3OCCN(CC4CCCO4)[C@@H]3C2)cc1` (stereo partly specified), -0.851%; to `Cc1cccc(C(=O)N2C[C@@H](OCc3cccnc3)[C@H]3OCCC[C@@H]32)n1`, -1.75%.
To `O=C(NCc1ccco1)[C@@]12CCO[C@@H]1CCN(c1ncccn1)C2` belongs 0.864%; to `COc1cccc(CSC=C2Nc3ccccc3S(=O)(=O)N2)c1`, 3.7%; to `CN(C)C(=O)N1C[C@H]2CC[C@@H](C1)N(Cc1nnc(C3CC3)o1)C2`, 0.266%.
